Source: PubChem BioAssay
Compounds with a hit are over-represented: about 1.4% of the library has one in this group of screens.
ARNT TACC3 PPI = ARNT/TACC3 interaction disruption. AlphaScreen His-ARNT PAS-B/GST-TACC3 binding, luminescence; TACC3 fragment carries E629A point mutation. inhibition, % at 9.99 µM. 390,000 compounds, 0.66% hits. AID 623870;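 active = mean inhibition of replicates at least 50% and at least half of replicates each reaching 50%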;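 also: 0% = complete ARNT plus TACC3 wells and 100% = ARNT alone without TACC3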
CAL PDZ FP-1 = human CAL PDZ-peptide interaction inhibition | AID 504414 | 330,000 compounds, 0.02% hits | purified CAL PDZ, TMR-peptide fluorescence polarization, 1 h | Q9HD26 | inhibition, % at 20 µM;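 active = highest replicate inhibition of at least 40%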;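 also: plate controls were DMSO neutral control wells for no effect and unlabeled competitor peptide control wells for full effect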
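Material – purified CerCALP PDZ construct · Detection – FP readout, S and P plane fluorescence · Measure – percent inhibition from loss of millipolarization · Controls – unlabelled peptide for full inhibition, DMSO wells as neutral · Probe or stimulus – TMR-labelled reporter peptide T*-PRC34 bound in PDZ groove · Times – 1 h at RT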
CAL PDZ FP-2 = blocks peptide binding to the human CAL PDZ domain; Q9HD26; purified CAL PDZ, TMR-peptide fluorescence polarization, 1 h; inhibition, % at 24.9 µM; 300,000 compounds, 0.92% hits;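 active = mean inhibition of at least 30% with at least half of replicates also reaching 30%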;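 also: 0% = DMSO neutral control and 100% = excess unlabeled competitor peptide PRC23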
DYRK1A inh = blocks rat Dyrk1A kinase activity. AID 504441. ADP-Glo luminescence, NFATc1 peptide. 310,000 compounds, 0.43% hits. Q63470. inhibition, % at 12.5 µM; in the data active = inhibition above about 50%;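 also: plate controls were vehicle with enzyme for no effect and no enzyme for full effect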
An asterisk follows results filed as active.

`Cc1ccc(N2CC(c3nc4ccccc4n3C)CC2=O)cc1` (configuration not stated) gave ARNT TACC3 PPI -1, CAL PDZ FP-1 -2 and CAL PDZ FP-2 31*.
Screening COc1ccccc1Nc1nc(N)nc(CSc2ncccn2)n1 returned ARNT TACC3 PPI 3, CAL PDZ FP-1 -1, CAL PDZ FP-2 69* and DYRK1A inh 1.
Screening CC1(C)C(=S)N(Cc2ccccc2)c2ccccc21 returned ARNT TACC3 PPI -9, CAL PDZ FP-1 0, CAL PDZ FP-2 44* and DYRK1A inh -1.
`O=C(O)COc1ccccc1/C=N/NC(=O)CSc1nnc(SCc2ccc(Cl)cc2)s1` gave ARNT TACC3 PPI 0, CAL PDZ FP-1 -1, CAL PDZ FP-2 -10 and DYRK1A inh -12.
O=C(C[C@@H]1CC[C@H]2[C@@H](COC[C@@H](O)CN2S(=O)(=O)c2ccc(Cl)cc2)O1)NCCN1CCCC1 was read as ARNT TACC3 PPI -2.
Screening CCn1ncc(/C=N/N=C2\CCC3C4CCc5cc(O)ccc5C4CCC23C)c1C (configuration not stated) returned ARNT TACC3 PPI 5, CAL PDZ FP-1 0, CAL PDZ FP-2 46* and DYRK1A inh 1.
Screening CCCNC(=O)C[C@H]1CC[C@H]2[C@@H](COc3ccc(NC(=O)c4ccc(OC)cc4)cc3C(=O)N2C)O1 returned ARNT TACC3 PPI 5.
`CO[C@@H]1CN(C)C(=O)c2cc(NS(=O)(=O)c3cccc(C)c3)ccc2OC[C@H](C)NC[C@H]1C` gave ARNT TACC3 PPI 2.
`CCn1c(SCC(=O)Nc2cc(NC(C)=O)ccc2OC)nnc1-c1ccccn1` gave ARNT TACC3 PPI 50*, CAL PDZ FP-1 -1, CAL PDZ FP-2 -3 and DYRK1A inh -4.
Cc1c(C(=O)N2CCCCC2)c(S(=O)(=O)NCc2ccc(Cl)cc2)c(C)n1C was read as ARNT TACC3 PPI 0, CAL PDZ FP-1 0, CAL PDZ FP-2 77* and DYRK1A inh 3.
For CO[C@H](CN(C)C(=O)c1cnccn1)[C@H](C)CN([C@@H](C)CO)S(=O)(=O)c1ccc(Cl)cc1 the results were ARNT TACC3 PPI -4.
For CC(C)(C)C1=Nn2c(nnc2-c2ccccn2)SC1 the results were ARNT TACC3 PPI 72*, CAL PDZ FP-1 -3, CAL PDZ FP-2 -2 and DYRK1A inh 15.
`Cc1cccc(C)c1NC(=O)c1ccc([N+](=O)[O-])s1` gave ARNT TACC3 PPI 5, CAL PDZ FP-1 -2, CAL PDZ FP-2 -7 and DYRK1A inh 3.
Screening CC(C)CSc1ncnc2c1oc1nc3c(cc12)COC(C)(C)C3 returned ARNT TACC3 PPI 5, CAL PDZ FP-1 -3 and DYRK1A inh -2.
O=C(NC1=C(Nc2ccc(Cl)cc2)C(=O)c2ccccc2C1=O)c1ccccc1 was read as ARNT TACC3 PPI 51*, CAL PDZ FP-1 1, CAL PDZ FP-2 -1 and DYRK1A inh -4.
Screening Cn1c(=N)n(CC(=O)c2ccc(Br)s2)c2ccccc21 returned ARNT TACC3 PPI -10, CAL PDZ FP-2 -6 and DYRK1A inh 13.
Screening Cc1ccc(S(=O)(=O)N2CCCCC2)cc1NC(=O)COC(=O)C1(C)CC1(Cl)Cl (configuration not stated) returned ARNT TACC3 PPI -1, CAL PDZ FP-1 0 and CAL PDZ FP-2 67*.
`COc1cccc(-c2cccc(-c3nc(C(=O)O)cc4c3[C@@H](CCO)N(S(=O)C(C)(C)C)C4)c2)c1` (some centres not stated) gave ARNT TACC3 PPI 43*.
Screening O=C(OCC(=O)N1CCCc2ccccc21)c1cc(S(=O)(=O)N2CCOCC2)ccc1F returned ARNT TACC3 PPI -3, CAL PDZ FP-1 -1, CAL PDZ FP-2 -3 and DYRK1A inh -2.
For O=C(c1ccc(-c2ccccc2)cc1)N1CCN(c2ccccn2)CC1 the results were ARNT TACC3 PPI -6, CAL PDZ FP-1 -1, CAL PDZ FP-2 78* and DYRK1A inh 0.
`COCCNC(=O)C[C@H]1CC[C@H]2[C@@H](COc3ccc(NC(=O)c4cnccn4)cc3C(=O)N2C)O1` gave ARNT TACC3 PPI 0.
Screening Oc1ccccc1/C=N/Nc1nn[nH]n1 returned ARNT TACC3 PPI 72*, CAL PDZ FP-1 1, CAL PDZ FP-2 -4 and DYRK1A inh -2.
Screening CC(=O)c1cc(C(=O)N2CCc3c([nH]c4ccccc34)C2CC(C)C)[nH]n1 (configuration not stated) returned ARNT TACC3 PPI 15, CAL PDZ FP-1 -1, CAL PDZ FP-2 77* and DYRK1A inh 3.
Screening COc1ccc(NC(=O)N(C)C[C@@H]2Oc3c(NS(=O)(=O)c4cccs4)cccc3C(=O)N([C@@H](C)CO)C[C@@H]2C)cc1 returned ARNT TACC3 PPI -11.
Screening CC1=NN(c2ccc(S(=O)(=O)O)cc2Cl)C(=O)C1 returned ARNT TACC3 PPI 34, CAL PDZ FP-1 -3, CAL PDZ FP-2 1 and DYRK1A inh 4.
`COc1ccc(NC(=O)N(C)C[C@H]2Oc3cc(-c4cccc(C(=O)N(C)C)c4)ccc3S(=O)(=O)N([C@@H](C)CO)C[C@@H]2C)cc1` gave ARNT TACC3 PPI -11.
Screening CCN(Cc1ccc(N(C)C)cc1)C(C)C(=O)Nc1ccc(S(=O)(=O)N2CCCC2)cc1 (configuration not stated) returned CAL PDZ FP-1 -1, CAL PDZ FP-2 60* and DYRK1A inh -1.
Screening COc1ccc(NC(=O)CSc2nnc(-c3ccccn3)n2N)cc1Cl returned ARNT TACC3 PPI 2, CAL PDZ FP-1 -2, CAL PDZ FP-2 3 and DYRK1A inh -3.
`O=C(NCC1CCOCC1)C1CCC(=O)N(Cc2cccc(C(F)(F)F)c2)C1` (configuration not stated) gave ARNT TACC3 PPI -1, CAL PDZ FP-1 -1, CAL PDZ FP-2 32* and DYRK1A inh 9.
For CCC(C)NCCOCCOc1ccc(C)cc1Br (configuration not stated) the results were ARNT TACC3 PPI -5, CAL PDZ FP-1 1, CAL PDZ FP-2 7 and DYRK1A inh -11.
COc1cc2oc3ccccc3c(=O)c2cc1OC was read as ARNT TACC3 PPI -2, CAL PDZ FP-1 -2, CAL PDZ FP-2 6 and DYRK1A inh 11.
For COc1cc(-c2nnc(NC(=O)CS(=O)(=O)c3ccc(F)cc3)o2)cc(OC)c1OC the results were ARNT TACC3 PPI 54*, CAL PDZ FP-1 -2, CAL PDZ FP-2 -2 and DYRK1A inh 12.
`COc1ccc(-c2cc(C(=O)Nc3ccccc3)on2)cc1` gave ARNT TACC3 PPI 2, CAL PDZ FP-1 -1 and DYRK1A inh 9.
`COc1ccc(S(=O)(=O)N(C)C[C@H]2OCCCC[C@H](C)Oc3ccc(NC(=O)Cc4ccccc4)cc3C(=O)N([C@@H](C)CO)C[C@@H]2C)cc1` gave ARNT TACC3 PPI 13.
`CN1CCN(C(=O)C[C@@H]2CC[C@@H]3[C@H](COC[C@H](O)CN3C(=O)Nc3cc(Cl)cc(Cl)c3)O2)CC1` gave ARNT TACC3 PPI -12.
